# NR2E3 ag-1: NR2E3 agonists in two-hybrid cells, primary screen, cell-based, luminescence, CHO-S, Gal4-NCOR/VP16-NR2E3; Photoreceptor-specific nuclear receptor (Homo sapiens), Q9Y5X4; luciferase; inhibition of corepressor binding, % at 3.98 µM; 0.35% of 360,000 active;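 active means inhibition above the mean of all tested compounds plus 3 SD, cut at about 70% in these data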;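 further: higher means lower luciferase signal from less NR2E3 corepressor binding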
# MT1-MMP act inh: blockers of MT1-MMP proenzyme processing, primary screen, HT1080 RFP-PRO-GFP cells, GFP/RFP fluorescence; Matrix metalloproteinase-14 (Homo sapiens), P50281; GFP/RFP ratio fluorescence, overnight; percent of plate control window, DMSO zero; GFP/RFP ratio change, % at 20 µM; 0.061% of 360,000 active;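 active means GFP/RFP ratio change of at least 30% with cell ATP level not reduced by more than half and red fluorescence within 50% of control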
#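 Assay system: HT1080 cells carrying an RFP-PRO-GFP reporter | Dosing: Single dose of 20 µM compound, 1% DMSO final | Incubation: Cells overnight before dosing, compound overnight, 37 °C, 5% CO2 | Evaluation: GFP/RFP fluorescence ratio | Control set: DMSO and RFP-L50D-GFP cell wells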
# PG9 Ab binder: binders of HIV-1 gp120 antibody PG9, primary screen, biochemical, TR-FRET. TR-FRET gp120-PG9 antibody binding. inhibition, % at 6.7 µM. 0.43% of 360,000 active. AID 624416, 2012; in the data active means inhibition above about 8.5%
# Rev-erbA mod: modulators of Rev-erb alpha DNA binding, primary screen, biochemical, FITC-DNA, fluorescence polarization, uHTS; Nuclear receptor subfamily 1 group D member 1 (Homo sapiens), P20393; Rev-erbα–FITC-DNA binding, 90 min; activity, % at 10 µM; 0.79% of 370,000 active;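 active means activity above about 14%, limit read from the data; passing the limit was not always enough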
# Target sequence (P20393 whole entry, looked up): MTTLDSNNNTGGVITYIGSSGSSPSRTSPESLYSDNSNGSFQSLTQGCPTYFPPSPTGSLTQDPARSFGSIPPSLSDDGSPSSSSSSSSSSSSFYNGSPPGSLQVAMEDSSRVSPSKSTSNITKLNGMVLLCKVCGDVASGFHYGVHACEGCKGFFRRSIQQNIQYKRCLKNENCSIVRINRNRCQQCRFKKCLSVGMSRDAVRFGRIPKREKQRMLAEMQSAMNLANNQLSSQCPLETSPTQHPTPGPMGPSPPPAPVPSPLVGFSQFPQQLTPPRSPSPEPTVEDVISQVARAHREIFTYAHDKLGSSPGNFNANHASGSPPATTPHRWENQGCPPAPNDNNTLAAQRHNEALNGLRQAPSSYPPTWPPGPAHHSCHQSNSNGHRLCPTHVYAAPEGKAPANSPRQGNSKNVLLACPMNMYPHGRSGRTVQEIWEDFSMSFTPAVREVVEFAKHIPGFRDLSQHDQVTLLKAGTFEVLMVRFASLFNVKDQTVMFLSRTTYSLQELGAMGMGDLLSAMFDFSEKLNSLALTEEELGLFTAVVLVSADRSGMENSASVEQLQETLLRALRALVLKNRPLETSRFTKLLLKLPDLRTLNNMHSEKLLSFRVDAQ
# NR2E3 ag-2: inhibitors of NR2E3-RetCOR corepressor binding, primary screen, NR2E3 agonist project, biochemical, TR-FRET, GST-NR2E3, biotin-RetCOR; 1536-well; AID 2300, 2010; Photoreceptor-specific nuclear receptor (Homo sapiens), Q9Y5X4; 0.12% of 320,000 active; inhibition of corepressor binding, % at 4.78 µM;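 active means percent inhibition above the cutoff of mean plus 3 SD of all tested compounds, set per screening campaign, cut at about 20% in these data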
#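 System: GST-tagged NR2E3 plus biotinylated RetCOR corepressor; Buffer or medium: pH 7.5 Tris-based buffer; Probe or stimulus: RetCOR corepressor, biotinylated, 7 nM; Doses: compound at 4.8 µM, single dose; Schedule: 5 h incubation at 4 °C; Technique: time-resolved FRET; Evaluation: percent inhibition of TR-FRET ratio; Replication: one well per compound, singlicate testing.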
# SKN-1 inh: suppressors of acrylamide-induced Pgst-4::GFP reporter in worms, primary screen, SKN-1 inhibitor project, whole organism, uHTS, GFP/RFP fluorescence ratio, strain VP596 | C. elegans VP596 Pgst-4::GFP/RFP ratio, 24 h | inhibition, % at 21.8 µM | 0.49% of 360,000 active | AID 624304, 2012;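 active means interference check ratio from 0.5 to 1.5 plus GFP to RFP signal ratio inhibition reaching or exceeding a fixed threshold, cut at about 30% in these data, passing the limit was not always enough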
# PG9 binder conf: binders of anti-gp120 antibody PG9, confirmation, biochemical, TR-FRET; shares compounds with PG9 Ab binder; TR-FRET PG9 antibody binding; 90% of 1,500 active; inhibition, % at 6.7 µM; AID 651571, 2012; in the data active means inhibition above about 9%
# PGV04 Ab binding: binders of control antibody PGV04, counter-screen for PG9 antibody binder project, biochemical, TR-FRET, distinct HIV envelope site; shares compounds with PG9 Ab binder; TR-FRET PGV04 antibody-gp120 binding; inhibition, % at 6.7 µM; 95% of 1,500 active; AID 651604, 2012; in the data active means inhibition above about 9.5%
# MT1-MMP act val: MT1-MMP activation inhibitors, hit retest, confirmation, single concentration, fluorescence, HT1080 RFP-PRO-GFP cells. GFP and RFP fluorescence ratio, overnight. inhibition, % at 20 µM. 10% of 200 active. shares compounds with MT1-MMP act inh. AID 652235, 2013;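 active means inhibition of at least 50% in the primary cell screen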
# NR1D1 mod conf: modulators of Rev-erb alpha DNA binding, confirmation, biochemical, FITC-DNA, fluorescence polarization, single point; shares compounds with Rev-erbA mod; 61% of 3,000 active; 90 min; activation, % at 25 µM;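 active means activation at or above a set limit, or at least 3 SD above the negative control mean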
# RORg counter: modulation of RORgamma DNA binding, dose response, counter-screen for Rev-erb alpha modulator project, biochemical, fluorescence polarization, FITC-DNA; 8% of 910 active; shares compounds with Rev-erbA mod; IC50, µM; purified RORgamma protein-FITC-DNA binding;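 active means Compounds whose fitted half-maximal concentration for disrupting protein-DNA binding is below 10 micromolar; the record names Rev-erb in its text, so the target is in doubt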
# A number is an active result; – = inactive; · = not tested or not shown. Rows were chosen to be rich in hits. Some 1.9% of all compounds tested hit in one or more screens of this group.
SMILES,NR2E3 ag-1,MT1-MMP act inh,PG9 Ab binder,Rev-erbA mod,NR2E3 ag-2,SKN-1 inh,PG9 binder conf,PGV04 Ab binding,NR1D1 mod conf,others
Cn1c(NC(=O)c2cccc(Cn3cc(Cl)cn3)c2)nc2ccccc21,–,–,50.8,25.1,–,–,37.0,53.3,–,
NS(=O)(=O)c1ccc2nc(NC(=O)c3ccc4c(c3)OCCO4)sc2c1,–,–,37.3,33.1,–,–,33.0,45.8,–,
C[C@H]1CN([C@@H](C)CO)C(=O)CCCn2cc(nn2)CO[C@@H]1CN(C)S(=O)(=O)c1ccc(F)cc1,·,·,–,–,·,·,·,·,·,
CC1CCCCC1NC(=O)CSC1=Nc2ccccc2C2CC=NN12 (stereo unspecified),–,–,–,–,–,–,·,·,·,
CC(=O)N1CCN(c2ccc(N3CCN(Cc4ccccc4)[C@H](C)C3)c(C)c2)[C@@H](C)C1,·,·,–,–,·,·,·,·,·,
NC(=O)c1cccc(-c2ccnc3c2CC(C(=O)Nc2cccc(Oc4ccccc4)c2)O3)c1 (stereo unspecified),–,–,·,·,·,–,·,·,·,
CCCC(=O)Nc1sc(C)c(-c2ccc(OC)cc2)c1C#N,–,–,9.1,24,–,–,19,23,28,
COCC1=C(C(=O)OC(C)OC(=O)OC(C)C)N2C(=O)[C@@H](NC(=O)/C(=N/OC)c3csc(N)n3)[C@H]2SC1 (stereo partly specified),·,·,·,–,·,·,·,·,·,
CC(C)(C)S(=O)(=O)N1C[C@H]2C(=C(CCO)C[C@H]3C(=O)N(c4ccccc4)C(=O)[C@H]32)[C@@H]1CCO,·,·,–,–,·,·,·,·,·,
CCOc1ccc(OCCSc2nc3ccccc3c(=O)[nH]2)cc1,–,–,38.6,26.2,–,–,37.3,51.7,–,
COc1ccc2cc(OCC(=O)NNC(=O)Nc3ccc(F)cc3)ccc2c1,–,–,22.9,42.1,–,–,34.4,44.8,34.9,RORg counter=3.07
CCCn1c(CN(C)Cc2ccccc2)nc2c1c(=O)n(C)c(=O)n2C,–,–,–,–,–,–,·,·,·,
Cc1ccc(-c2nnc(NCc3nc4ccccc4[nH]3)c3ccccc23)cc1S(=O)(=O)N(C)C,–,–,11.5,75.6,–,–,21.4,34.3,52.5,RORg counter=–
Cc1ccc(-n2c(SCC(=O)NCc3ccco3)nc3sc4c(c3c2=O)CC(C)(C)SC4)cc1,–,–,15.9,70.9,–,–,19.8,31.5,64.0,RORg counter=5.64
Cc1c(-c2ccc(Cl)cc2)oc(=O)c2c(N)n(-c3ccccc3)nc12,–,–,36.2,48.6,–,–,30.6,39.5,49.0,RORg counter=–
Cc1nc2sc(C(=O)OCC(=O)N3c4ccccc4CC3C)c(C)c2c(=O)[nH]1 (stereo unspecified),–,–,9.9,19.5,–,–,20.6,26.1,–,
CCn1c2ccccc2c2cc(NC(=O)COC(=O)c3ccccc3F)ccc21,–,–,28,25,–,–,33,56,23,
CCCOc1ccc2cc(C(=O)NCc3ccccc3)c(=O)oc2c1,–,–,11,70,–,–,38,56,29,
CCOC(=O)c1cccc2c(=O)c(C(=O)c3ccc(Cl)cc3)c(C(=O)OC)[nH]c12,–,–,20.7,49.7,–,–,11.5,19.2,37.1,RORg counter=–
Cc1ccc2nc(NC(=O)c3ccc4c(c3)OCO4)sc2c1,–,–,17.9,28.6,–,–,20.8,31.6,–,
COC(=O)c1ccc(NC(=O)c2ccc3nc(C)sc3c2)cc1,–,–,28.8,38.8,–,–,31.6,49.1,17.8,
COc1ccccc1NC(=O)c1sc2ncn(Cc3cccc4ccccc34)c(=O)c2c1C,–,–,13,117,–,–,11,24,49,RORg counter=–
c1ccc(Cc2cnc(N3CCN(Cc4ccc5c(c4)OCCO5)CC3)nc2)cc1,·,·,–,–,·,·,·,·,·,
COc1ccc(-n2nc(C(=O)NCC(=O)NCc3ccc(F)cc3)c3ccccc3c2=O)cc1OC,–,–,28,54,–,–,34,49,39,RORg counter=–
Cc1ccccc1N(C(=O)c1snc(C(N)=O)c1N)C(C(=O)NCc1ccccc1)c1ccc(O)cc1 (stereo unspecified),–,–,29.8,18.7,–,–,30.8,45.0,–,
SMILES,NR2E3 ag-1,MT1-MMP act inh,PG9 Ab binder,Rev-erbA mod,NR2E3 ag-2,SKN-1 inh,PG9 binder conf,PGV04 Ab binding,NR1D1 mod conf,others
COc1ccc(NC(=O)NNC(=O)COc2ccc3cc(Br)ccc3c2)c(OC)c1,–,–,60.6,118.2,–,–,63.0,74.1,111.0,RORg counter=–
NC(Cc1ccc(C(F)(F)F)cc1)c1csc(NC(=O)NCCc2ccccc2)n1 (stereo unspecified),–,–,–,–,·,–,·,·,·,
COCCCNC(=O)c1ccccc1Oc1ccccc1,–,–,–,–,–,–,·,·,·,
Cc1ccc(C(=O)C2=C(O)C(=O)N(Cc3cccnc3)C2c2cccc([N+](=O)[O-])c2)o1 (stereo unspecified),–,–,–,–,–,–,·,·,·,
Nc1nc(-c2ccccc2)c(N=Nc2ccccc2Cl)s1,–,42,–,30,–,49,·,·,27,MT1-MMP act val=–
COc1cc(OC)c(NC(=O)c2sc3ncn(CC(=O)N4CCN(c5ccccn5)CC4)c(=O)c3c2C)cc1Cl,–,–,–,–,–,–,·,·,·,
CC(C)Nc1nc(-c2ccncc2)nc(-c2ccccc2)c1C#N,–,–,9.1,40,–,–,43,61,–,
COc1ccc(C(=O)Nc2ccc(Oc3ncnc4sc(-c5ccccc5)cc34)cc2)cc1OC,–,–,–,–,–,–,·,·,·,
Cc1ccc(C)c(Cn2c(=O)n(CCCC(=O)NCc3ccco3)c(=O)c3sccc32)c1,–,–,18.0,18.4,–,–,20.9,29.0,–,

# Screening data from PubChem.
